APJ agonist: agonists of human apelin receptor APJ, primary screen, CHO-K1 cells, PathHunter beta-arrestin, luminescence | P35414 | 0% DMSO wells, 100% apelin | activation, % at 20 µM | hit rate 0.11% among 330,000 | AID 2520, 2010;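 active = activation more than six SD over the plate average, tested at 20 µM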;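 note: 0% = DMSO alone and 100% = apelin-13 at 10 nM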
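Material: engineered CHO-K1 APJ arrestin reporter cells; amount: 1000 CHO-K1 reporter cells seeded per well; incubation: compound stimulation 90 min at 25 °C, detection 60 min; signal: luminescent beta-gal fragment complementation, chemiluminescent substrate; read-out basis: APJ agonist activity; controls: DMSO-only wells as negative, 10 nM Apelin-13 as positive control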
CXCR6 inh: CXCR6 receptor inhibitors, primary screen, cell-based, beta-arrestin, luminescence, CHO-K1 PathHunter, 1536-well; C-X-C chemokine receptor type 6 (Homo sapiens), O00574; AID 602244, 2012; hit rate 0.36% among 360,000; inhibition, % at 20 µM; in the data active = inhibition above about 34%, passing the limit was not always enough;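 note: antagonist mode with CXCL16 agonist at 10 nM final; 0% = 10 nM CXCL16 with DMSO and 100% = unstimulated wells without agonist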
APJ antag: antagonists of human apelin receptor APJ, primary screen, CHO-K1 cells, beta-arrestin complementation, luminescence. P35414. inhibition, % at 20 µM. hit rate 0.32% among 330,000;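 active = inhibition above about 40% at 20 µM, limit read from the data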;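 note: cells challenged with 10 nM apelin-13 agonist together with compound; plate controls were apelin-13 plus DMSO wells for no effect and DMSO wells lacking apelin-13 for full effect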
EBI2 antag: EBI2 receptor antagonists, beta-arrestin recruitment, primary screen, cell-based, luminescence, 7a,25-OHC stimulation, uHTS. 7a,25-OHC stimulated. inhibition, % at 5 µM. hit rate 0.81% among 360,000. AID 651636, 2012; in the data active = inhibition above about 38%;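 note: enzyme fragment complementation signal reports receptor beta-arrestin coupling in cells; 0% = agonist plus DMSO wells and 100% = wells without agonist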
Target sequence (P32249 whole entry, looked up, the tested form may be a part): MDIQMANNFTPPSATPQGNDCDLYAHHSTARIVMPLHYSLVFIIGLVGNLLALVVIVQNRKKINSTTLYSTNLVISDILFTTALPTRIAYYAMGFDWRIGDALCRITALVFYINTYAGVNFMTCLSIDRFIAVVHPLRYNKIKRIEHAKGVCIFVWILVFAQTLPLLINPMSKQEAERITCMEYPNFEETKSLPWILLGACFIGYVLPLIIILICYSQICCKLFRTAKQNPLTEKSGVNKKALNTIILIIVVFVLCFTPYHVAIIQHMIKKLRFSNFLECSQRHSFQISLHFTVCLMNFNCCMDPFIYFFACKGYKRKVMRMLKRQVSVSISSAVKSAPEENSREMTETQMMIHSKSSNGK
CCR6 antag: CCR6 receptor antagonists, primary screen, cell-based, CHO-K1, luminescence, beta-arrestin, uHTS; hit rate 0.49% among 340,000; AID 493098, 2011; inhibition, % at 20 µM; C-C chemokine receptor type 6 (Homo sapiens), P51684; CHO-K1 CCR6 PathHunter beta-arrestin, CCL20-stimulated;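 active = compounds whose inhibition of the agonist-driven luminescence signal at 20 µM reaches about 50%, limit read from the data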;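 note: cells stimulated with CCL20 at 14 nM final; plate controls were DMSO with CCL20 for no effect and DMSO without agonist for full effect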
EBI2 antag conf: EBI2 antagonist hit retest, beta-arrestin, confirmation, cell-based, single concentration, luminescence, 7a,25-OHC stimulation | shares compounds with EBI2 antag | inhibition, % at 5 µM | hit rate 29% among 2,400 | AID 651997, 2013 | 7a,25-OHC antagonism;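 active = inhibition of at least 50%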
EBI2 ag: EBI2 agonist activity of antagonist hits, confirmation, counter-screen for EBI2 antagonist project, cell-based, single concentration, agonist mode, luminescence | 2,400 tested, under 10 active | shares compounds with EBI2 antag | activation, % at 5 µM | EBI2-expressing cells, 60 min; 0% vehicle, 100% 7α,25-dihydroxycholesterol control;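 active = activation of at least 50%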
bGal cs: E. coli beta-galactosidase enzyme inhibition, confirmation, counter-screen for EBI2 antagonist project, biochemical, luminescence, single concentration | shares compounds with EBI2 antag | purified beta-galactosidase, luminescent Galacton Star, 15 min | inhibition, % at 5 µM | hit rate 1% among 2,400;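 active = replicate-average signal at least 3 plate SD below neutral wells, shown as high inhibition, flagging enzyme-inhibiting false positives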;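 note: 0% = DMSO wells with enzyme and 100% = wells lacking enzyme; higher means stronger loss of beta-gal luminescence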
* hit, by the source's call; x = no result shown. Only some compounds are listed: those with a hit (about 1.5% of all), similar ones and a draw of the others.

SMILES | APJ agonist | CXCR6 inh | APJ antag | EBI2 antag | CCR6 antag | EBI2 antag conf | EBI2 ag | bGal cs
Cc1ccc(OCC(=O)N2CCN(C(=O)c3ccc([N+](=O)[O-])cc3)CC2)cc1 | -3 | -5 | 4 | 83* | -1 | 58* | -2 | -10
O=C(NCc1ccccc1)C1c2ccccc2OCC(=O)N1Cc1ccc2c(c1)OCO2 (stereo unspecified) | x | -2 | x | 3 | x | x | x | x
O=C(/C=C/c1ccc(Cl)cc1)NC1CC2CCC1C2 (stereo unspecified) | -2 | 3 | 2 | 63* | 21 | 24 | -1 | -9
CC(C)Oc1cc(F)ccc1-c1cc(C(=O)Nc2cccc(C(F)(F)F)c2)[nH]n1 | x | -18 | x | 42* | x | 38 | 1 | 11
O=C1NN=C(c2ccc(Cl)cc2)CC1c1cccc(Br)c1 (stereo unspecified) | -2 | -10 | -5 | 29 | 15 | x | x | x
O=C1C=C(c2ccc(-c3ccccc3)c(F)c2)C[C@@H](c2ccc(F)cc2)C1 | 1 | -4 | -4 | 22 | 11 | x | x | x
O=C(Nc1cc(S(=O)(=O)N2CCOCC2)ccc1N1CCCC1)c1ccccc1C(F)(F)F | x | x | x | x | -2 | x | x | x
O=C1c2cccnc2-c2ncccc21 | -3 | -5 | 4 | -4 | 13 | x | x | x
O=C1C=C(c2ccc3[nH]ccc3c2)C[C@@H](c2ccc(F)cc2)C1 | -3 | 0 | 16 | 52* | 13 | 62* | 0 | 11
CCCCOC(=O)c1ccc(NC(=O)C(=O)NCCN(C)C)cc1 | -1 | 0 | 10 | -12 | -4 | x | x | x
CCOC(=O)c1c(NC(=O)COc2cccc3c2CCN(C)C3=O)sc2c1CCC2 | -2 | -6 | -13 | 51* | -1 | 10 | -2 | -11
Cc1ccc(NC(=O)N2CCC(C(=O)c3ccc(F)cc3)CC2)cc1 | 3 | -2 | 3 | 41 | 3 | x | x | x
Cc1cc(F)ccc1-c1cc(C(=O)NC(C)C)[nH]n1 | x | -6 | x | 2 | x | x | x | x
Cc1cccc(C)c1NC(=O)C(c1ccccc1)N(C)CCc1ccccc1 (stereo unspecified) | x | 10 | x | 5 | x | x | x | x
CC(c1nc2ccccc2c(=O)[nH]1)N1CCN(S(=O)(=O)c2ccc(F)c(Cl)c2)CC1 (stereo unspecified) | x | -5 | x | 59* | x | 48 | 1 | 0
Cc1cc(C)c2c(=O)n3c(nc2c1)C(Cc1ccccc1)NC(=O)c1cc2ccccc2cc1-3 (stereo unspecified) | x | 0 | x | 76* | x | 38 | -2 | -11
COc1ccc(-c2nnc(SCc3nnc(-c4ccc(Cl)cc4)o3)n2-c2ccccc2)cc1 | -1 | 0 | -2 | 74* | 15 | 44 | -1 | -13
S=c1[nH]c(-c2ccc(Br)cc2)cn1CCc1ccccc1 | -1 | -7 | -5 | 57* | -2 | 41 | 2 | -1
CN(C)CCN1CCN(C2CN(Cc3cn(Cc4ccccc4)nn3)S(=O)(=O)C2)CC1 (stereo unspecified) | x | 4 | x | -1 | x | x | x | x
O=C(NCc1ccc2c(c1)OCO2)C1CCN(S(=O)(=O)c2ccc(Br)s2)CC1 | 3 | -4 | 1 | 44* | -4 | 18 | -1 | -4
O=C(c1cc(=O)c2cc(Cl)ccc2o1)N1CCN(Cc2ccccc2)CC1 | -4 | 7 | 11 | 93* | -2 | 92* | 0 | 4
c1ccc(CNc2nc(NCC3CC3)nc3cc(-c4ccccc4)sc23)cc1 | x | 6 | x | 63* | x | 48 | -1 | -8
Clc1ccc(-c2nnc(CSc3nnc(-c4cccs4)n3Cc3ccccc3)o2)cc1 | 1 | 5 | 16 | 88* | 8 | 60* | 1 | 4

Screening data deposited in PubChem by Sanford-Burnham Center for Chemical Genomics.
